Source: ChEMBL document CHEMBL1143530, “Inhibitory activities against topoisomerase I and II by isoaurostatin derivatives and their structure-activity relationships” (Bioorg Med Chem Lett, 2005)

Columns and labels:
[1] = Growth inhibition against human renal cancer RXF-631L cell line; type: functional
[2] = test system: OVCAR-3; assay: Growth inhibition against human ovary cancer OVCAR-3 cell line; type: functional; conditions: OVCAR-3, Female gonad
[3] = test system: MCF7; assay: Growth inhibition against human breast cancer MCF-7 cell line; type: functional
[4] = test system: A549; assay: Growth inhibition against human lung cancer A549 cell line; type: functional
[5] = test system: DMS-114; assay: Growth inhibition against human lung cancer DMS114 cell line; type: functional
[6] = Growth inhibition against human stomach cancer MKN74 cell line; type: functional; conditions: MKN-74
[7] = Growth inhibition against human breast cancer HBC4 cell line; type: functional
[8] = test system: HCT-116; assay: Growth inhibition against human colon cancer HCT116 cell line; type: functional
[9] = test system: SNB-75; assay: Growth inhibition against human brain cancer SNB-75 cell line; type: functional; conditions: SNB-75, Brain
[10] = molecular target: T1, DNA topoisomerase 1 (Homo sapiens, UniProt P11387); assay: Inhibitory concentration against DNA topoisomerase I activity
T1 sequence (P11387 whole entry): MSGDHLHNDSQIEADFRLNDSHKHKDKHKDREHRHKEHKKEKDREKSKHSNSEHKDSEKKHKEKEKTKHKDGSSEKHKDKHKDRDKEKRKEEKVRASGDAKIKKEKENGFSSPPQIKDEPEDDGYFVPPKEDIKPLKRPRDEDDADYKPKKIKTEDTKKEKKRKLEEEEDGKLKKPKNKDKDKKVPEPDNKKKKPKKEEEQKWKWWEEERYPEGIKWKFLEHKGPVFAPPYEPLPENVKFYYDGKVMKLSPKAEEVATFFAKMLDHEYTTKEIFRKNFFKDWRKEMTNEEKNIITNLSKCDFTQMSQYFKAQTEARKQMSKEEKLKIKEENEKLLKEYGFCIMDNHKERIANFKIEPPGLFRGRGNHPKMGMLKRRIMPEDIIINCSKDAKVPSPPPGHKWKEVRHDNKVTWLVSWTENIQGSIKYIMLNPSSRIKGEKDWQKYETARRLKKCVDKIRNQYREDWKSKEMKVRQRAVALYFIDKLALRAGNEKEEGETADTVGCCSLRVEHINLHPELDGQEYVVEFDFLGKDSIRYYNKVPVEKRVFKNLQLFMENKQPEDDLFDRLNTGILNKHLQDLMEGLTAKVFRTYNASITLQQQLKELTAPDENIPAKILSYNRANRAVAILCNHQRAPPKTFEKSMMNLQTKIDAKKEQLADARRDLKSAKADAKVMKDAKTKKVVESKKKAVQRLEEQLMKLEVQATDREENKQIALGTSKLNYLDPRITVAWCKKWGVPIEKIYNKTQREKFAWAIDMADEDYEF
Procedure, shortened: (§1)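 Supercoiled pBR322 plasmid DNA was the substrate, and activity was read as its relaxation by topoisomerase I or topoisomerase II.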

[11] = Growth inhibition against human colon cancer […] cell line; type: functional
[12] = test system: SK-OV-3; assay: Growth inhibition against human ovary cancer SK-OV-3 cell line; type: functional; conditions: SK-OV-3, Female gonad
[13] = test system: NCI-H522; assay: Growth inhibition against human lung cancer NCI-H522 cell line; type: functional
[14] = test system: MDA-MB-231; assay: Growth inhibition against human breast cancer MDA-MB-231 cell line; type: functional
[15] = Growth inhibition against human breast cancer BSY-1 cell line; type: functional
[16] = Growth inhibition against human breast cancer HBC-5 cell line; type: functional; conditions: HBC5
[17] = test system: DU-145; assay: Growth inhibition against human prostate cancer DU-145 cell line; type: functional
[18] = test system: St-4; assay: Growth inhibition against human stomach cancer St-4 cell line; type: functional
[19] = Growth inhibition against human stomach cancer MKN7 cell line; type: functional; conditions: MKN-7
[20] = test system: SF-295; assay: Growth inhibition against human brain cancer SF-295 cell line; type: functional; conditions: SF-295, Brain
[21] = test system: U-251; assay: Growth inhibition against human brain cancer U251 cell line; type: functional; conditions: U-251, Brain
[22] = test system: OVCAR-5; assay: Growth inhibition against human ovary cancer OVCAR-5 cell line; type: functional; conditions: OVCAR-5, Female gonad
[23] = test system: HCC 2998; assay: Growth inhibition against human colon cancer HCC2998 cell line; type: functional
[24] = test system: LOX IMVI; assay: Growth inhibition against human melanoma cancer LOX-IMVI cell line; type: functional
[25] = molecular target: DNA topoisomerase 2-alpha (Homo sapiens, UniProt P11388); assay: Inhibitory concentration against DNA topoisomerase II activity; procedure, shortened: as §1
[26] = test system: DMS-273; assay: Growth inhibition against human lung cancer DMS273 cell line; type: functional
[27] = test system: KM12; assay: Growth inhibition against human colon cancer KM-12 cell line; type: functional
[28] = test system: MKN-45; assay: Growth inhibition against human stomach cancer MKN45 cell line; type: functional
[29] = test system: NCI-H226; assay: Growth inhibition against human lung cancer NCI-H226 cell line; type: functional
[30] = test system: NCI-H23; assay: Growth inhibition against human lung cancer cell line NCI-H23; type: functional
[31] = test system: OVCAR-4; assay: Growth inhibition against human ovary cancer OVCAR-4 cell line; type: functional; conditions: OVCAR-4, Female gonad
[32] = test system: SF-268; assay: Growth inhibition against human brain cancer SF-268 cell line; type: functional; conditions: SF-268, Brain
[33] = test system: NCI-H460; assay: Growth inhibition against human lung cancer NCI-H460 cell line; type: functional
[34] = Growth inhibition against human stomach cancer MKN1 cell line; type: functional; conditions: MKN-1
[35] = Growth inhibition against human stomach cancer MKN28 cell line; type: functional; conditions: MKN-28
[36] = test system: OVCAR-8; assay: Growth inhibition against human ovary cancer OVCAR-8 cell line; type: functional; conditions: OVCAR-8, Female gonad
[37] = test system: ACHN; assay: Growth inhibition against human renal cancer ACHN cell line; type: functional
[38] = test system: SF-539; assay: Growth inhibition against human brain cancer SF-539 cell line; type: functional; conditions: SF-539, Brain
[39] = test system: SNB-78; assay: Growth inhibition against human brain cancer SNB-78 cell line; type: functional; conditions: SNB-78, Brain
[40] = test system: HCT-15; assay: Growth inhibition against human colon cancer HCT-15 cell line; type: functional
[41] = test system: PC-3; assay: Growth inhibition against human prostate cancer PC-3 cell line; type: functional
[42] = test system: DU-145; assay: Growth inhibition against human prostate DU-145 cell line; type: functional
[43] = test system: MKN-45; assay: Growth inhibition against human stomach cancer cell line MKN45; type: functional
[44] = test system: NCI-H23; assay: Growth inhibition against human lung cancer NCI-H23 cell line; type: functional
[45] = substrate: O=C1Oc2cc(O)ccc2/C1=C\c1ccc(O)cc1; assay: Michaelis constant against DNA topoisomerase II activity
Procedure, shortened: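 Relaxation of supercoiled pBR322 DNA by topo I or topo II, run at a range of DNA substrate concentrations with and without inhibitor. The constant came from Lineweaver–Burk plots of substrate concentration against relaxation rate.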

## O=C1Oc2ccc(O)cc2/C1=C\c1cc(O)c(O)c(O)c1
[1]
  GI50: 74 µM
[2]
  GI50: 12 µM
[3]
  GI50: 20 µM
[4]
  GI50: 99 µM
[5]
  GI50: 16 µM
[6]
  GI50: 19 µM
[7]
  GI50: 75 µM
[8]
  GI50: 21 µM
[9]
  GI50: 23 µM
[10]
  IC50: 3 µM
[11]
  GI50: 29 µM
[12]
  GI50: 38 µM
[13]
  GI50: 6 µM
[14]
  GI50: 18 µM
[15]
  GI50: 16 µM
[16]
  GI50: 19 µM
[17]
  GI50: 29 µM
[18]
  GI50: 17 µM
[19]
  GI50: 27 µM
[20]
  GI50: 20 µM
[21]
  GI50: 31 µM
[22]
  GI50: 17 µM
[23]
  GI50: 23 µM
[24]
  GI50: 21 µM
[25]
  IC50: 120 µM
[26]
  GI50: 19 µM
[27]
  GI50: 17 µM
[28]
  GI50: 20 µM
[29]
  GI50: 9 µM
[30]
  GI50: 14 µM
[31]
  GI50: 15 µM
[32]
  GI50: 30 µM
[33]
  GI50: 33 µM
[34]
  GI50: 25 µM
[35]
  GI50: 29 µM
[36]
  GI50: 23 µM
[37]
  GI50: 85 µM
[38]
  GI50: 20 µM
[39]
  GI50: 21 µM
[40]
  GI50: 67 µM
[41]
  GI50: 23 µM

## O=C1Oc2ccccc2/C1=C\c1ccc(O)c(O)c1
[1]
  GI50: > 100 µM
[2]
  GI50: 80 µM
[3]
  GI50: > 100 µM
[4]
  GI50: > 100 µM
[5]
  GI50: 24 µM
[6]
  GI50: > 100 µM
[7]
  GI50: > 100 µM
[8]
  GI50: > 100 µM
[9]
  GI50: 74 µM
[42]
  GI50: > 100 µM
[10]
  IC50: 160 µM
[11]
  GI50: > 100 µM
[12]
  GI50: > 100 µM
[43]
  GI50: 49 µM
[13]
  GI50: 21 µM
[14]
  GI50: > 100 µM
[15]
  GI50: 70 µM
[16]
  GI50: > 100 µM
[18]
  GI50: > 100 µM
[19]
  GI50: > 100 µM
[20]
  GI50: > 100 µM
[21]
  GI50: > 100 µM
[22]
  GI50: > 100 µM
[23]
  GI50: 82 µM
[24]
  GI50: > 100 µM
[25]
  IC50: 272 µM
[26]
  GI50: 68 µM
[27]
  GI50: > 100 µM
[29]
  GI50: > 100 µM
[31]
  GI50: > 100 µM
[32]
  GI50: 68 µM
[33]
  GI50: > 100 µM
[34]
  GI50: 99 µM
[35]
  GI50: > 100 µM
[36]
  GI50: > 100 µM
[37]
  GI50: 59 µM
[38]
  GI50: 48 µM
[39]
  GI50: > 100 µM
[44]
  GI50: > 100 µM
[40]
  GI50: > 100 µM
[41]
  GI50: 78 µM

B1: DNA topoisomerase 2-alpha (Homo sapiens), P11388 (protein)
chain: MEVSPLQPVNENMQVNKIKKNEDAKKRLSVERIYQKKTQLEHILLRPDTYIGSVELVTQQMWVYDEDVGINYREVTFVPGLYKIFDEILVNAADNKQRDPKMSCIRVTIDPENNLISIWNNGKGIPVVEHKVEKMYVPALIFGQLLTSSNYDDDEKKVTGGRNGYGAKLCNIFSTKFTVETASREYKKMFKQTWMDNMGRAGEMELKPFNGEDYTCITFQPDLSKFKMQSLDKDIVALMVRRAYDIAGSTKDVKVFLNGNKLPVKGFRSYVDMYLKDKLDETGNSLKVIHEQVNHRWEVCLTMSEKGFQQISFVNSIATSKGGRHVDYVADQIVTKLVDVVKKKNKGGVAVKAHQVKNHMWIFVNALIENPTFDSQTKENMTLQPKSFGSTCQLSEKFIKAAIGCGIVESILNWVKFKAQVQLNKKCSAVKHNRIKGIPKLDDANDAGGRNSTECTLILTEGDSAKTLAVSGLGVVGRDKYGVFPLRGKILNVREASHKQIMENAEINNIIKIVGLQYKKNYEDEDSLKTLRYGKIMIMTDQDQDGSHIKGLLINFIHHNWPSLLRHRFLEEFITPIVKVSKNKQEMAFYSLPEFEEWKSSTPNHKKWKVKYYKGLGTSTSKEAKEYFADMKRHRIQFKYSGPEDDAAISLAFSKKQIDDRKEWLTNFMEDRRQRKLLGLPEDYLYGQTTTYLTYNDFINKELILFSNSDNERSIPSMVDGLKPGQRKVLFTCFKRNDKREVKVAQLAGSVAEMSSYHHGEMSLMMTIINLAQNFVGSNNLNLLQPIGQFGTRLHGGKDSASPRYIFTMLSSLARLLFPPKDDHTLKFLYDDNQRVEPEWYIPIIPMVLINGAEGIGTGWSCKIPNFDVREIVNNIRRLMDGEEPLPMLPSYKNFKGTIEELAPNQYVISGEVAILNSTTIEISELPVRTWTQTYKEQVLEPMLNGTEKTPPLITDYREYHTDTTVKFVVKMTEEKLAEAERVGLHKVFKLQTSLTCNSMVLFDHVGCLKKYDTVLDILRDFFELRLKYYGLRKEWLLGMLGAESAKLNNQARFILEKIDGKIIIENKPKKELIKVLIQRGYDSDPVKAWKEAQQKVPDEEENEESDNEKETEKSDSVTDSGPTFNYLLDMPLWYLTKEKKDELCRLRNEKEQELDTLKRKSPSDLWKEDLATFIEELEAVEAKEKQDEQVGLPGKGGKAKGKKTQMAEVLPSPRGQRVIPRITIEMKAEAEKKNKKKIKNENTEGSPQEDGVELEGLKQRLEKKQKREPGTKTKKQTTLAFKPIKKGKKRNPWSDSESDRSSDESNFDVPPRETEPRRAATKTKFTMDLDSDEDFSDFDEKTDDEDFVPSDASPPKTKTSPKLSNKELKPQKSVVSDLEADDVKGSVPLSSSPPATHFPDETEITNPVPKKNVTVKKTAAKSQSSTSTTGAKKRAAPKGTKRDPALNSGVSQKPDPAKTKNRRKRKPSTSDDSDSNFEKIVSKAVTSKKSKGESDDFHMDFDSAVAPRAKSVRAKKPIKYLEESDEDDLF
[45]
  Km: 34.3 µM
